This is an account of results in ChEMBL document CHEMBL2040781, “Design, synthesis, and biological evaluation of chromone-based p38 MAP kinase inhibitors” (J Med Chem, 2011).

The target of assay [1] is Dual specificity mitogen-activated protein kinase kinase 6 (Homo sapiens) (UniProt P52564). Kind of assay: Inhibition of anisomycin-induced MKK6 phosphorylation in human MCF7 cells at 1 to 10 uM after 30 mins by SDS PAGE analysis. In kind it is cell-based.
A further assay relates to MCF7. Nature of the assay: Effect on p38alpha protein level in human MCF7 cells. In kind it is functional, cell-based.
The target of assay [2] is T1, Mitogen-activated protein kinase 14 (Homo sapiens, UniProt Q16539). Nature of the assay: Inhibition of anisomycin-induced p38alpha MAPK signalling in human MCF7 cells assessed as inhibition of HSP27 activation at 0.5 uM after 30 mins by SDS PAGE analysis. In kind it is cell-based. In a few lines: (§1)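 MCF-7 cells were preincubated with the compound at the indicated doses for 30 min, then stimulated with 10 μg/mL anisomycin for another 30 min. Total cell lysates were resolved by SDS-PAGE and immunoblotted with antibodies against phosphorylated ATF2, p38 and HSP27, with tubulin as the loading control.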

Assay [3] concerns the target Dual specificity mitogen-activated protein kinase kinase 3 (Homo sapiens) (UniProt P46734). Nature of the assay: Inhibition of anisomycin-induced MKK3 phosphorylation in human MCF7 cells at 1 to 10 uM after 30 mins by SDS PAGE analysis. In kind it is cell-based.
In assay [4] the target is T1, Mitogen-activated protein kinase 14. Nature of the assay: Inhibition of p38alpha phosphorylation in human MCF7 cells at 0.5 to 10 uM after 30 mins by SDS PAGE analysis. Type of assay: cell-based. In a few lines:
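MCF-7 cells were preincubated with compound for 30 min, then stimulated with 10 μg/mL anisomycin for another 30 min. Total cell lysates were resolved by SDS-PAGE and immunoblotted for phosphorylated ATF2, p38 and HSP27, with tubulin as the loading control.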

Assay [5] has the same target. Nature of the assay: Inhibition of anisomycin-induced p38alpha MAPK signalling in human MCF7 cells assessed as inhibition of HSP27 activation at 10 uM after 30 mins by SDS PAGE analysis. In kind it is cell-based. In a few lines: as §1

Activity calls are given as the source filed them. No cut-off for these calls is given here.

T1 sequence (Q16539 whole entry): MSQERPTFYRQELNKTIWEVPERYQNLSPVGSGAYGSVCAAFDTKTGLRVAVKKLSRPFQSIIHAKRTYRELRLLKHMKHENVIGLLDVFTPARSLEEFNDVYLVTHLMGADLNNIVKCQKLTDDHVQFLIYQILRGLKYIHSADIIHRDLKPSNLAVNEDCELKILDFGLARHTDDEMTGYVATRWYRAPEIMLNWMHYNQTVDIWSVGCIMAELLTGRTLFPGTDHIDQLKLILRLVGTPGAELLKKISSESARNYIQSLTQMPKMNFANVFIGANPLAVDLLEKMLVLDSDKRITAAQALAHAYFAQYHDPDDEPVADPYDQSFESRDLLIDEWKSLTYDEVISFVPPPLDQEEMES
Sequence of Dual specificity mitogen-activated protein kinase kinase 3 (Homo sapiens) (P46734 whole entry): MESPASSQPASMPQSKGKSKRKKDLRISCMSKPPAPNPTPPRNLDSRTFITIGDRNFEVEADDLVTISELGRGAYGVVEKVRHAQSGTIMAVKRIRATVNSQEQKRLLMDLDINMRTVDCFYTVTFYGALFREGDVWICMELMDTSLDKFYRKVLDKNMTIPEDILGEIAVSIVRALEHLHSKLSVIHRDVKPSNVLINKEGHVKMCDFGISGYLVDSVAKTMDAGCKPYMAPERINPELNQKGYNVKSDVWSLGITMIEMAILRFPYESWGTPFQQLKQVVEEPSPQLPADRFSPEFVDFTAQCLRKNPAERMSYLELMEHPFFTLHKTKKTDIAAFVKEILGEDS
Sequence of Dual specificity mitogen-activated protein kinase kinase 6 (Homo sapiens) (P52564 whole entry): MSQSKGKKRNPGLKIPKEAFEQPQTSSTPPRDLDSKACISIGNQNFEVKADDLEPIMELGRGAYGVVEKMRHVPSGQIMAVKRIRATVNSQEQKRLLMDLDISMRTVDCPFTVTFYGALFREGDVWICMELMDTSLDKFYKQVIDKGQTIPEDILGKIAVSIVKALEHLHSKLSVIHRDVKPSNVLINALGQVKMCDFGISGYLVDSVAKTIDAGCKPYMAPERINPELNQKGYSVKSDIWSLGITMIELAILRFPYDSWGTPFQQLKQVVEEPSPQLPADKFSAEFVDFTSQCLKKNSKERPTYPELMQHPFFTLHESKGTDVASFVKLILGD

On to `O=c1c(-c2ccc(F)cc2)c(-c2ccnc(NC3CCCCC3)c2)oc2ccccc12`, for which the inhibition entry in assay [1] and in assay [3] was “inactive” each time. Moreover, the outcome in the assay on MCF7 was inactive. Also, the inhibition entry in assay [2] and in assay [4] was “Active” throughout. Further, the Imax result in assay [5] is “Active”.
